According to ChEMBL document CHEMBL1126771, “Application of a conformationally restricted Phe-Leu dipeptide mimetic to the design of a combined inhibitor of angiotensin I-converting enzyme and neutral endopeptidase 24.11” (J Med Chem, 1993):

How the values were obtained:
Neprilysin = target: T1, Neprilysin (Rattus norvegicus, UniProt P07861); experiment: Binding affinity of compound against rat kidney neutral endopeptidase (NEP) was determined
T1 sequence (P07861 whole entry): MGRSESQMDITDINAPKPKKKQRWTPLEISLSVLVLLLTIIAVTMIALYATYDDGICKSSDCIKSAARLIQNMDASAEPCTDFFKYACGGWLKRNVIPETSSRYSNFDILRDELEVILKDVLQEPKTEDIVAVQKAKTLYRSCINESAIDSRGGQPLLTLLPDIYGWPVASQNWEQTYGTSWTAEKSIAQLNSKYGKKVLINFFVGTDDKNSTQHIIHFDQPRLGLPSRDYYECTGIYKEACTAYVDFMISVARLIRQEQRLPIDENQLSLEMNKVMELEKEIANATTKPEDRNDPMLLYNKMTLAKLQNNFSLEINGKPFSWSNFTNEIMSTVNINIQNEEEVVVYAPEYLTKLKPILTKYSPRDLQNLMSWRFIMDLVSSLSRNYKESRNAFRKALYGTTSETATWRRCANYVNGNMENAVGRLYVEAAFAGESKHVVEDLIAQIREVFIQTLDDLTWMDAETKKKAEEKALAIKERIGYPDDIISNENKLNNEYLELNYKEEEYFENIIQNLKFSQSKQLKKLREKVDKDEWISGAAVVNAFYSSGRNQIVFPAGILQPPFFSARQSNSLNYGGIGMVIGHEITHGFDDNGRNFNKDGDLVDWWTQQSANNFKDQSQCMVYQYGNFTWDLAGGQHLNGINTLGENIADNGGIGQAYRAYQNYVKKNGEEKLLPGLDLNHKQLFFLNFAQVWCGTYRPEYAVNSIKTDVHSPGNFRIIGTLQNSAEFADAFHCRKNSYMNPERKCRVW
Procedure, shortened: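 Rat kidney NEP. Fluorogenic assay using dansyl-D-Ala-Gly-(p-nitro)Phe-Gly-OH as substrate. Inhibitor solutions assayed for thiol content with Ellman's reagent immediately prior to testing.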

[1] = target: T2, Angiotensin-converting enzyme (Oryctolagus cuniculus, UniProt P12822); experiment: Binding affinity of compound against rabbit lung angiotensin I-converting enzyme (ACE) was determined
T2 sequence (P12822 whole entry): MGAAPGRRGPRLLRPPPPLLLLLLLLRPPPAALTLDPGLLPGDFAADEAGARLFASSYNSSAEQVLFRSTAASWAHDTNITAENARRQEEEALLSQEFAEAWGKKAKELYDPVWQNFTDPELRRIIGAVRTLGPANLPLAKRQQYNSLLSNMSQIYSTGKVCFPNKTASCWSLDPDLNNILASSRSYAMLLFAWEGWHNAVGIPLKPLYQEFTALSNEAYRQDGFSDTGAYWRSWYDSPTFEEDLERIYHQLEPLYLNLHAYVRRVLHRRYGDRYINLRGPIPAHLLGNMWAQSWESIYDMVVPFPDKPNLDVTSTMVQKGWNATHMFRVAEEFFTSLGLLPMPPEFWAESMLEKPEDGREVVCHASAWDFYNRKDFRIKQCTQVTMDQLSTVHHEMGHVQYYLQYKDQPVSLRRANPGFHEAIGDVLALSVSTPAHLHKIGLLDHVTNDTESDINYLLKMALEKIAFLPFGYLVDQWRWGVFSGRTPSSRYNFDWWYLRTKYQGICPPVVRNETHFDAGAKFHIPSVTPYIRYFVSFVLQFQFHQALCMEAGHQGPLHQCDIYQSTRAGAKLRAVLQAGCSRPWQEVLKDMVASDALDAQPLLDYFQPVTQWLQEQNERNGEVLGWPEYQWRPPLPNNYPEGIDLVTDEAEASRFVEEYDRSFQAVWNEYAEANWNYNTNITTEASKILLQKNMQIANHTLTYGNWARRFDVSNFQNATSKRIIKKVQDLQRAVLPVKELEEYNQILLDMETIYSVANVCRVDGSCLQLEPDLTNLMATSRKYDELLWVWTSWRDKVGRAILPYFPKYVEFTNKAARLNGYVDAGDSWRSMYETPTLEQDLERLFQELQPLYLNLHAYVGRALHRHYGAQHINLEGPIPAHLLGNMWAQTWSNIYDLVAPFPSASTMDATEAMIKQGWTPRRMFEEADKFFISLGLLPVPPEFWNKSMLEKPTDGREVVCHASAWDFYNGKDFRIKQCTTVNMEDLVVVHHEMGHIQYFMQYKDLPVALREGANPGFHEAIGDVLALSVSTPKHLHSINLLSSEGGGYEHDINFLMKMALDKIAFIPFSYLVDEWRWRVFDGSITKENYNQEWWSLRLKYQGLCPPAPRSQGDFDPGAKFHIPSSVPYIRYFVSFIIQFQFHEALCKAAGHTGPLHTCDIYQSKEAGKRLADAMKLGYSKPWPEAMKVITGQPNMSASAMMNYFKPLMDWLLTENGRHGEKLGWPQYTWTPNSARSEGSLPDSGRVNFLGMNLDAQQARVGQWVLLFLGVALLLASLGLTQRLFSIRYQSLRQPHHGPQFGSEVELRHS
Procedure, shortened: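 Rabbit lung ACE. Spectrophotometric assay with recrystallized (furylacryloyl)phenylalanyl-glycylglycine as substrate; colored contaminants removed beforehand. Thiol content of inhibitor solutions checked with Ellman's reagent just before testing.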

Row | Ki (Neprilysin) [nM] | Ki [1] [nM] | Compound
1 | > 10000 | 0.004 | O=C(O)[C@H](CCc1ccccc1)N[C@@H]1Cc2ccccc2C2CCC[C@H](C(=O)O)N2C1=O (some centres not stated)
2 | 5 | 2 | O=C(CS)N[C@@H]1Cc2ccccc2C2CCC[C@H](C(=O)O)N2C1=O (some centres not stated)
3 | 0.08 | 0.11 | O=C(NC1Cc2ccccc2C2CCC[C@H](C(=O)O)N2C1=O)C(S)Cc1ccccc1 (stereo in doubt)
4 | > 300 | 2 | O=C(O)[C@H]1CCCC2c3ccccc3C[C@@H](CS)C(=O)N21 (stereo in doubt; 3)
5 | 45 | > 7 | O=C(O)[C@H]1CCCC2c3ccccc3C[C@@H](CS)C(=O)N21 (stereo in doubt; 4)
6 | 0.07 | 4.5 | O=C(NC1Cc2ccccc2C2CCC[C@H](C(=O)O)N2C1=O)C(S)Cc1ccccc1 (stereo in doubt; 11b)
